Data set [1] concerns the target Toll-like receptor 8 (Homo sapiens) (UniProt Q9NR97). Description: Antagonist activity at human TLR8 expressed in HEK293 cells assessed as decrease in R848-induced NF-kappaB activation-mediated SEAP production at 10^-9 to 10^-5 M after 24 hrs by Quanti-blue-based assay. It is filed as cell-based. Put shortly:
(§1)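 HEK293 cells stably carrying a human TLR plus an NF-κB-driven SEAP reporter, seeded 5×10^4/well for 24 h at 37 °C, then stimulated: Pam3CSK4 100 µg/mL (TLR1/2), Pam2CSK4 100 µg/mL, poly I:C 5 µg/mL (TLR3), LPS 20 ng/mL (TLR4), flagellin 100 ng/mL (TLR5), R848 1 µg/mL (TLR7, TLR8), CpG-ODN2006 1 µg/mL (TLR9). After 24 h with compound, supernatant mixed with QUANTI-Blue, 1 h 37 °C, OD 620 nm.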

Data set [2] relates to HeLa. Nature of the data set: Cell cycle arrest in human HeLa cells assessed as accumulation at S phase at 5 uM after 24 hrs by propidium iodide staining based flow cytometry (reference value: 34.9%). It is filed as functional. The method in brief:
(§2)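 HeLa cells, 3×10^5/well, attached overnight, switched to serum-free medium for synchronisation, then DMSO or 5, 10, 20 µM for 24 h; cells fixed, PI-stained, G0/G1, S and G2/M fractions by flow cytometry; n = 3, mean ± SD.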
(In general: In flow cytometry, cells or beads pass a laser one at a time.)

The target in data set [3] is Toll-like receptor 5 (Homo sapiens) (UniProt O60602). Nature of the data set: Antagonist activity at human TLR5 expressed in HEK293 cells assessed as decrease in flagellin-induced NF-kappaB activation-mediated SEAP production at 10^-9 to 10^-5 M after 24 hrs by Quanti-blue-based assay. It is filed as cell-based. The method in brief:
as §1

The target of data set [4] is Toll-like receptor 4 (Homo sapiens) (UniProt O00206). Nature of the data set: Antagonist activity at human TLR4 expressed in HEK293 cells assessed as decrease in LPS-induced NF-kappaB activation-mediated SEAP production at 10^-9 to 10^-5 M after 24 hrs by Quanti-blue-based assay. It is filed as cell-based. Put shortly:
as §1

In data set [5] the test system is HeLa. Description: Growth inhibition of human HeLa cells after 48 hrs by WST1 assay. Format: functional. In general terms: Tetrazolium assays rely on reduction of a dye to a coloured formazan, in cell work by metabolically active cells.
In data set [6] the test system is HeLa. Description: Cell cycle arrest in human HeLa cells assessed as accumulation at S phase at 10 uM after 24 hrs by propidium iodide staining based flow cytometry (reference value: 34.9%). It is filed as functional. The method in brief:
as §2

The target of data set [7] is Protein kinase C (PKC) (Homo sapiens) (UniProt O94806+P41743+P17252+P05129+Q05655+P05771+Q05513+Q02156+P24723+Q15139+Q04759). Description: (§3) Inhibition of PKC in HEK-blue cells expressing human TLR7 assessed as inhibition of PMA-induced NF-kappaB activation-mediated SEAP production after 24 hrs by Quanti-blue-based assay. Format: cell-based.
The target of another data set is Protein kinase C (PKC). The description is as §3. Format: cell-based.
Data set [8] deals with Toll-like receptor 1/2 (Homo sapiens) (UniProt O60603+Q15399). Description: Antagonist activity at human TLR1/2 expressed in HEK293 cells assessed as decrease in Pam3CSK4-induced NF-kappaB activation-mediated SEAP production at 10^-9 to 10^-5 M after 24 hrs by Quanti-blue-based assay. It is filed as cell-based. The method in brief: as §1
The next data set deals with HEK293. Description: Cytotoxicity against HEK293 cells expressing human TLR7 assessed as reduction in cell viability up to 20 uM after 24 hrs by WST-1 assay. Format: cell-based. Particulars: hek293, 24 h. The method in brief: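 HEK hTLR7 cells seeded 5×10^4/well, 24 h, then exposed to a concentration series for 24 h; WST-1 reagent added at 37 °C until colour developed (30 min–2 h), absorbance 450 nm.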

Data set [9] can be described thus: Inhibition of LPS-induced NFkappaB activation in mouse RAW264.7 cells assessed as reduction in nitric oxide production after 18 hrs by DAN assay. Format: cell-based. Particulars: RAW264.7, 18 h. Put shortly:
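RAW 264.7 cells at 2×10^5 cells/mL, 24 h, medium refreshed, then LPS 100 ng/mL with or without graded compound for 18 h; nitrite in medium reacted with 2,3-diaminonaphthalene (0.05 mg/mL in 0.62 M HCl), 15 min in dark, as NO readout. n = 3, mean ± SD.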

Active and inactive are the calls of the source. The calls are words filed in the database; no cut-off is given here.

Chain of Toll-like receptor 5 (Homo sapiens) (O60602 whole entry): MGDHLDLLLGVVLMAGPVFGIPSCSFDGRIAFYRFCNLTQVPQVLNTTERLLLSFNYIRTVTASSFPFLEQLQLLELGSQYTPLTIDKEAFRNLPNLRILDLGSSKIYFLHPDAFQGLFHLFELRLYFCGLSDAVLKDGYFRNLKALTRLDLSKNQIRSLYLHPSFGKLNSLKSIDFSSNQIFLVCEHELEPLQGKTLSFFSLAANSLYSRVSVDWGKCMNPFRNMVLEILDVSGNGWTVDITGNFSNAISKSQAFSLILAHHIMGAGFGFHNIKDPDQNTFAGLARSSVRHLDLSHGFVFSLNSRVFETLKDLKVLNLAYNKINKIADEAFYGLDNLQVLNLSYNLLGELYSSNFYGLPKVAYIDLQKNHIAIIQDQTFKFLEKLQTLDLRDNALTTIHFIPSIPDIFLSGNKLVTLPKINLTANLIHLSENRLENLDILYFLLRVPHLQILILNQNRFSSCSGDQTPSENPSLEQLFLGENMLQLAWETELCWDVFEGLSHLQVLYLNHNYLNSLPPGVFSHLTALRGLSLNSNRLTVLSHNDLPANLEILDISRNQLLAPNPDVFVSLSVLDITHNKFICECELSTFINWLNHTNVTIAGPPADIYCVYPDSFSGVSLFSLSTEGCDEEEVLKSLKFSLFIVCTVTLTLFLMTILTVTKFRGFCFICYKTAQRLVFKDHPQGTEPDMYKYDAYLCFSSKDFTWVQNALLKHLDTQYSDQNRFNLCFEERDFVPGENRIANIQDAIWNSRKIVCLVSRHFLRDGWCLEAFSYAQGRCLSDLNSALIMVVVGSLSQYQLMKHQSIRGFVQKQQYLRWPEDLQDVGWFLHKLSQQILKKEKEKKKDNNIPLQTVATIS
Chain of Toll-like receptor 4 (Homo sapiens) (O00206 whole entry): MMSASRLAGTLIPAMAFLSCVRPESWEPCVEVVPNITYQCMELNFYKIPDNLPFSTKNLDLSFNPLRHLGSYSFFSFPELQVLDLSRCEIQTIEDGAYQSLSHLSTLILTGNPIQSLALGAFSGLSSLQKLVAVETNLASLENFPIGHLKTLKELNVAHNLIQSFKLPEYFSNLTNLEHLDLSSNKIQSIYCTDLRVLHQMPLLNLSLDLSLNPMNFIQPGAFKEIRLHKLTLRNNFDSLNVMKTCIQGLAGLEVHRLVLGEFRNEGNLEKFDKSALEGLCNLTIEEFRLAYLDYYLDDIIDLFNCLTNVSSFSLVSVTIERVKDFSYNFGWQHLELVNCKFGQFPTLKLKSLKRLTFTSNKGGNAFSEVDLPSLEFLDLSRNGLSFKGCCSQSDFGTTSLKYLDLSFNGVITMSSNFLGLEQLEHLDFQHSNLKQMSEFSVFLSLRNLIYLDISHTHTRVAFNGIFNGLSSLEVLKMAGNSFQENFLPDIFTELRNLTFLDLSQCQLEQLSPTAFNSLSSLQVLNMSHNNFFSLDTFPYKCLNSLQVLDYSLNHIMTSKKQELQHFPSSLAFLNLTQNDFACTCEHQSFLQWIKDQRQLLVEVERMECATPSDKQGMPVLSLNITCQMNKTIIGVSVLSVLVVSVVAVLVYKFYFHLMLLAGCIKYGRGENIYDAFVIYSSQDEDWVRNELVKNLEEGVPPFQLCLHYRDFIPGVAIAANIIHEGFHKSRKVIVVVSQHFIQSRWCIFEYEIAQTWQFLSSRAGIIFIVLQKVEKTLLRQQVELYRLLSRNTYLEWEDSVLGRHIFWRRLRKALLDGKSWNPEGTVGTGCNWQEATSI
Chain of Toll-like receptor 8 (Homo sapiens) (Q9NR97 whole entry): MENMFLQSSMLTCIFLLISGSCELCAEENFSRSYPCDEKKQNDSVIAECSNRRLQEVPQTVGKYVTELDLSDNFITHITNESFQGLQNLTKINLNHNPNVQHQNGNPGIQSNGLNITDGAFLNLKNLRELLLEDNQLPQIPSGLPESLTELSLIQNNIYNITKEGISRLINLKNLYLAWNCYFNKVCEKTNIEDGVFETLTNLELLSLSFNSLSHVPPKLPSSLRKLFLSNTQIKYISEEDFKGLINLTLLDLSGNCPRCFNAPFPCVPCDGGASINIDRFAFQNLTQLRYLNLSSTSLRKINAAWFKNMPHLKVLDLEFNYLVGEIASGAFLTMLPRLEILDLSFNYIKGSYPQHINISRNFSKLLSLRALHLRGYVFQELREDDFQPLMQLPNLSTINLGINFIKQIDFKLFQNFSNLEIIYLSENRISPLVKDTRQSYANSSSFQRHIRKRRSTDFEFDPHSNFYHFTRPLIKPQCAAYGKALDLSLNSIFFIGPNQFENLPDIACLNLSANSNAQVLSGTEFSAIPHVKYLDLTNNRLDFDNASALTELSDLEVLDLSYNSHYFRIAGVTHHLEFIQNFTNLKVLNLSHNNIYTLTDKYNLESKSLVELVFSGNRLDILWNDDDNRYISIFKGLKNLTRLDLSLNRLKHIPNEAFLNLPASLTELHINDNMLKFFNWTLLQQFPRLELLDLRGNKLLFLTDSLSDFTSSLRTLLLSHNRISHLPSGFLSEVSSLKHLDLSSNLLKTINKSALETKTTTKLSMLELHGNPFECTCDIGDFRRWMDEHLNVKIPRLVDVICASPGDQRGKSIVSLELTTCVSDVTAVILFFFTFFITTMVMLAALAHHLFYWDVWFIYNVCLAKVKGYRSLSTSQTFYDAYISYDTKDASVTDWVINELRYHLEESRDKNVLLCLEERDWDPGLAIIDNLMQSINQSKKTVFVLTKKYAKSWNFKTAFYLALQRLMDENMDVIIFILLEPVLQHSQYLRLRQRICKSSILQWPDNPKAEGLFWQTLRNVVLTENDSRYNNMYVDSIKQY

Turning to `O=C(NNC(=O)c1csc(-c2ccc(Cl)cc2Cl)n1)c1ccccn1`, the inhibition result in data set [1], in data set [3], in data set [4] and in [8] was “Active” each time. For the same compound, the figures for the Activity in the data set with HeLa [2], with HeLa [6] and in the data set on HEK293 were 48.4%, 41.7% and “Non-Toxic”, respectively. Halving of growth with HeLa [5] (GI50) required 1350 nM. In addition, in [7], the inhibition result was “Dose-dependent effect”. For the same compound, the IC50 – broadly, the point on the concentration scale where inhibition reaches its midpoint – is 590 nM on Protein kinase C (PKC) and 80 nM in data set [9].

The record behind these values is ChEMBL document CHEMBL4190396, “Discovery of Novel Small-Molecule Inhibitors of NF-κB Signaling with Antiinflammatory and Anticancer Properties” (J Med Chem, 2018).
